Experimental findings from ChEMBL document CHEMBL4340551, “Design, synthesis and preliminary bioactivity studies of indomethacin derivatives as Bcl-2/Mcl-1 dual inhibitors” (Bioorg Med Chem, 2019) are described below.

The term IC50 denotes the concentration that inhibits the measured activity by half. By Ki is commonly meant the dissociation constant of the complex between target and ligand, obtained from inhibition or displacement.

Each structure is given as a SMILES string. Where only a bound is given, the exact number is not on record here.

One test has as its system Jurkat. In words: Antiproliferative activity against human Jurkat cells assessed as reduction in cell growth incubated for 48 hrs by MTT assay. It is filed as functional, cell-based. An outline of the steps: (§1)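 PC-3, Jurkat and K562 cells grown in RPMI 1640 with 10% FBS at 37°C, 5% CO2. Cells seeded at 2000-4000 per well and left 8 h before compound addition at a range of concentrations. Exposure 48 h, then 0.5% MTT solution for 4 h. Formazan dissolved in DMSO and absorbance read at 570 nm. IC50 derived from concentrations and inhibitory ratios.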
(Tetrazolium assays rely on reduction of a dye to a coloured formazan, in cell work by metabolically active cells.)

Test [1] has as its target T1, Apoptosis regulator Bcl-2 (Homo sapiens, UniProt P10415). In words: Potency index, ratio of Ki for WL276 to Ki for test compound for inhibition of 5-FAM-tagged Bid-BH3 peptide binding to Bcl2 (unknown origin) by fluorescence polarization assay. (In fluorescence polarisation assays a small probe gives low polarisation when free and higher when bound to something large.)

The next test addresses Bcl-2-like protein 1 (Homo sapiens, UniProt Q07817). In words: Inhibition of 5-FAM-tagged Bid-BH3 peptide binding to Bcl-XL (unknown origin) by fluorescence polarization assay. Put shortly: (§2)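 Competitive fluorescence polarization in which compounds displace labelled Bid-BH3 peptide from the Bcl-2 family protein, read as a fall in mP. IC50 taken from mP versus concentration. Ki calculated from IC50, Kd, and the peptide and protein concentrations.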

A further test has as its system PC-3. In words: Antiproliferative activity against human PC3 cells assessed as reduction in cell growth incubated for 48 hrs by MTT assay. It is filed as functional, cell-based. The following applies: PC-3, 48 h. An outline of the steps:
as §1

The target of test [2] is T1, Apoptosis regulator Bcl-2. In words: Potency index, ratio of Ki for UMI77 to Ki for test compound for inhibition of 5-FAM-tagged Bid-BH3 peptide binding to Bcl2 (unknown origin) by fluorescence polarization assay.
The next test has as its system K562. In words: Antiproliferative activity against human K562 cells assessed as reduction in cell growth incubated for 48 hrs by MTT assay. It is filed as functional, cell-based. The note with it: K562, 48 h. An outline of the steps:
as §1

Test [3] concerns the target Induced myeloid leukemia cell differentiation protein Mcl-1 (Homo sapiens, UniProt Q07820). In words: Inhibition of 5-FAM-tagged Bid-BH3 peptide binding to Mcl1 (unknown origin) by fluorescence polarization assay. An outline of the steps: as §2
The target of test [4] is T1, Apoptosis regulator Bcl-2. In words: Inhibition of 5-FAM-tagged Bid-BH3 peptide binding to Bcl2 (unknown origin) by fluorescence polarization assay.

Induced myeloid leukemia cell differentiation protein Mcl-1, sequence (Q07820 whole entry): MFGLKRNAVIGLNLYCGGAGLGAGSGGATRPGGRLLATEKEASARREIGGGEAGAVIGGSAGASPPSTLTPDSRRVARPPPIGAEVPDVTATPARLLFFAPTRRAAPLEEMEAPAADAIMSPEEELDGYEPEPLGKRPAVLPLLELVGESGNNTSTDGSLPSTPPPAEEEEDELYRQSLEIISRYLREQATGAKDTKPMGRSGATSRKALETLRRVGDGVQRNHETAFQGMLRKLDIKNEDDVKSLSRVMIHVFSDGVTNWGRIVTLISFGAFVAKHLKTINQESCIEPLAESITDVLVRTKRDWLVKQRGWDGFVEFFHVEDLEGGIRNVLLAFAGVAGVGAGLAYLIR
Bcl-2-like protein 1, sequence (Q07817 whole entry): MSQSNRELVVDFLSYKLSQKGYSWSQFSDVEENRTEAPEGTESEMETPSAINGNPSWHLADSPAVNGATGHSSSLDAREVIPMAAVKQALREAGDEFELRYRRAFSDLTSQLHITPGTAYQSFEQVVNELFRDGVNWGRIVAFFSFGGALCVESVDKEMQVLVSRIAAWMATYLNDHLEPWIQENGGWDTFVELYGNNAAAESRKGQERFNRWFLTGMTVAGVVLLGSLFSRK
T1 sequence (P10415 whole entry): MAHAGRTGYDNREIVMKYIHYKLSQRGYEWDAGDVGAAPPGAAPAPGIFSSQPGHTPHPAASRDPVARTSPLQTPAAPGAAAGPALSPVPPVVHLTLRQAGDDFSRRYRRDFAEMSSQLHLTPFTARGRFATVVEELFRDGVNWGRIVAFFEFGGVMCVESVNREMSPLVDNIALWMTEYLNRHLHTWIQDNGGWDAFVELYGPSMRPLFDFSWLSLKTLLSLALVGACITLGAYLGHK

Take `COc1ccc2c(c1)c(CC(=O)N[C@@H](Cc1ccc(OCc3cccc(C#N)c3)cc1)C(=O)NS(=O)(=O)c1ccc(Cl)c([N+](=O)[O-])c1)c(C)n2C(=O)c1ccc(Cl)cc1`: the IC50 in the test on Jurkat was determined as 55.2 µM; in the test on PC-3, 38.2 µM; with K562, 51.6 µM. Further, the Ratio Ki in test [1] was 2 to 3; in test [2] it was 5 to 6. For the same compound, the Ki entry at Bcl-2-like protein 1 was “Not Active”; in test [3], 0.48 µM; in test [4] (read-out: Ki) it was 0.44 µM.
Take `COc1ccc2c(c1)c(CC(=O)N[C@@H](Cc1ccc(OCc3ccccc3)cc1)C(=O)NS(=O)(=O)c1ccc(Cl)c([N+](=O)[O-])c1)c(C)n2C(=O)c1ccc(Cl)cc1`: the Ratio Ki in test [1] is 2 to 3; in test [2], 5 to 6. For the same compound, the Ki in test [4] (read-out: Ki) is 0.52 µM.
For `COc1ccc2c(c1)c(CC(=O)N[C@@H](Cc1ccc(OCc3ccc4ccccc4c3)cc1)C(=O)NS(=O)(=O)c1ccc(Cl)c([N+](=O)[O-])c1)c(C)n2C(=O)c1ccc(Cl)cc1`, in that order: 2 to 3, 5 to 6 and 0.56 µM.
With `COc1ccc(C[C@H](NC(=O)Cc2c(C)n(C(=O)c3ccc(Cl)cc3)c3ccc(OC)cc23)C(=O)NS(=O)(=O)c2ccc(Cl)c([N+](=O)[O-])c2)cc1`, the Ki in test [4] (read-out: Ki) was more than 5 µM.
In the case of `COc1ccc2c(c1)c(CC(=O)N[C@H](C(=O)NS(=O)(=O)c1ccc(Cl)c([N+](=O)[O-])c1)C(C)C)c(C)n2C(=O)c1ccc(Cl)cc1`, the Ki entry in test [4] was “Not Active”.
On to `COc1cccc(COc2ccc(C[C@H](NC(=O)Cc3c(C)n(C(=O)c4ccc(Cl)cc4)c4ccc(OC)cc34)C(=O)NS(=O)(=O)c3ccc(Cl)c([N+](=O)[O-])c3)cc2)c1`, for which the results for the IC50 with Jurkat, in the test with PC-3 and in the test with K562 were 35.9 µM, 31.7 µM and 36.2 µM, respectively. In addition, the results for the Ratio Ki in test [1] and in test [2] were 2 to 3 and 5 to 6, respectively. In test [4] (read-out: Ki), the Ki was 0.48 µM.
For the compound `COc1ccc2c(c1)c(CC(=O)N[C@@H](C)C(=O)NS(=O)(=O)c1ccc(Cl)c([N+](=O)[O-])c1)c(C)n2C(=O)c1ccc(Cl)cc1`, the Ki entry in test [4] was “Not Active”.
Take `COc1ccc2c(c1)c(CC(=O)N[C@@H](Cc1ccc(OC(C)C)cc1)C(=O)NS(=O)(=O)c1ccc(Cl)c([N+](=O)[O-])c1)c(C)n2C(=O)c1ccc(Cl)cc1`: in test [4] (read-out: Ki), the Ki was more than 5 µM.
As to `COc1ccc2c(c1)c(CC(=O)N[C@@H](Cc1ccc(OCc3ccc([N+](=O)[O-])cc3)cc1)C(=O)NS(=O)(=O)c1ccc(Cl)c([N+](=O)[O-])c1)c(C)n2C(=O)c1ccc(Cl)cc1`, the results for the Ratio Ki in test [1] and in test [2] were 2 to 3 and 5 to 6, respectively. In addition, the Ki in test [4] (read-out: Ki) turned out to be 0.51 µM.
With `COc1ccc2c(c1)c(CC(=O)N[C@@H](Cc1ccccc1)C(=O)NS(=O)(=O)c1ccc(Br)cc1)c(C)n2C(=O)c1ccc(Cl)cc1`, the inhibitory constant (Ki) in test [4] (read-out: Ki) is more than 5 µM.
On the same count and under the same terms, as for `COc1ccc2c(c1)c(CC(=O)N[C@@H](CC(C)C)C(=O)NS(=O)(=O)c1ccc(Cl)c([N+](=O)[O-])c1)c(C)n2C(=O)c1ccc(Cl)cc1`, the figure is more than 5 µM.
Turning to `COc1ccc2c(c1)c(CC(=O)N[C@@H](Cc1ccc(OCc3ccccc3)cc1)C(=O)NS(=O)(=O)c1ccc(Br)cc1)c(C)n2C(=O)c1ccc(Cl)cc1`, the figures for the Ratio Ki in test [1] and in test [2] were 2 to 3 and 5 to 6, respectively. The Ki in test [4] (read-out: Ki) worked out at 0.53 µM.
In the case of `COc1ccc2c(c1)c(CC(=O)N[C@@H](Cc1ccc(OCc3ccccc3Br)cc1)C(=O)NS(=O)(=O)c1ccc(Cl)c([N+](=O)[O-])c1)c(C)n2C(=O)c1ccc(Cl)cc1`, the IC50 in the test on Jurkat is 34 µM; in the test with PC-3, 36.1 µM; in the test on K562, 41.5 µM. The Ratio Ki in test [1] lay within 2 to 3; in test [2], 5 to 6. The Ki result at Bcl-2-like protein 1 is “Not Active”; in test [3] it was 0.52 µM; in test [4] (read-out: Ki) it was 0.45 µM.
Turning to `COc1ccc2c(c1)c(CC(=O)N[C@@H](Cc1ccc(OCc3ccccc3C#N)cc1)C(=O)NS(=O)(=O)c1ccc(Cl)c([N+](=O)[O-])c1)c(C)n2C(=O)c1ccc(Cl)cc1`, the Ratio Ki in test [1] fell in the range of 2 to 3; in test [2] it was 5 to 6. In addition, in test [4] (read-out: Ki), the Ki amounted to 0.67 µM.
As to `COc1ccc2c(c1)c(CC(=O)N[C@@H](Cc1ccc(Br)cc1)C(=O)NS(=O)(=O)c1ccc(Cl)c([N+](=O)[O-])c1)c(C)n2C(=O)c1ccc(Cl)cc1`, the Ki in test [4] (read-out: Ki) came to 0.59 µM.
Still for that read-out and setting: as for `COc1ccc2c(c1)c(CC(=O)N[C@@H](Cc1c[nH]c3ccccc13)C(=O)NS(=O)(=O)c1ccc(Cl)c([N+](=O)[O-])c1)c(C)n2C(=O)c1ccc(Cl)cc1`, the figure is more than 5 µM; as for `COc1ccc2c(c1)c(CC(=O)N[C@@H](CCSC)C(=O)NS(=O)(=O)c1ccc(Cl)c([N+](=O)[O-])c1)c(C)n2C(=O)c1ccc(Cl)cc1`, more than 5 µM.
For the compound `COc1ccc2c(c1)c(CC(=O)N[C@@H](Cc1ccc(OCc3cccc(C)c3)cc1)C(=O)NS(=O)(=O)c1ccc(Cl)c([N+](=O)[O-])c1)c(C)n2C(=O)c1ccc(Cl)cc1`, the IC50 amounted to 30.3 µM in the test on Jurkat, 28.6 µM in the test on PC-3 and 38.8 µM in the test on K562. Besides, the values for the Ratio Ki in test [1] and in test [2] were 2 to 3 and 5 to 6, respectively. Moreover, the results for the Ki entry (at Bcl-2-like protein 1; in test [3]; in test [4] (read-out: Ki)) were “Not Active”, 0.49 µM and 0.43 µM, respectively.
As to `COc1ccc2c(c1)c(CC(=O)N[C@@H](Cc1ccc(OCc3ccc([N+](=O)[O-])cc3)cc1)C(=O)NS(=O)(=O)c1ccc(Br)cc1)c(C)n2C(=O)c1ccc(Cl)cc1`, the Ratio Ki was in the range of 2 to 3 in test [1] and 5 to 6 in test [2]. Further, in test [4] (read-out: Ki), the Ki turned out to be 0.63 µM.
`COc1ccc2c(c1)c(CC(=O)N[C@@H](Cc1ccccc1)C(=O)NS(=O)(=O)c1ccccc1)c(C)n2C(=O)c1ccc(Cl)cc1`: the Ki entry in test [4] is on record as “Not Active”.
Turning to `COc1ccc(C[C@H](NC(=O)Cc2c(C)n(C(=O)c3ccc(Cl)cc3)c3ccc(OC)cc23)C(=O)NS(=O)(=O)c2ccc(Br)cc2)cc1`, the Ki in test [4] (read-out: Ki) is more than 5 µM.
The same measure, in the same setting: in the case of `CCC(C)[C@H](NC(=O)Cc1c(C)n(C(=O)c2ccc(Cl)cc2)c2ccc(OC)cc12)C(=O)NS(=O)(=O)c1ccc(Cl)c([N+](=O)[O-])c1` (some centres undefined) it was 4.9 µM; in that of `CCCOc1ccc(C[C@H](NC(=O)Cc2c(C)n(C(=O)c3ccc(Cl)cc3)c3ccc(OC)cc23)C(=O)NS(=O)(=O)c2ccc(Cl)c([N+](=O)[O-])c2)cc1`, 1.3 µM; in that of `COc1ccc2c(c1)c(CC(=O)N[C@@H](Cc1ccccc1)C(=O)NS(=O)(=O)c1ccc(Cl)c([N+](=O)[O-])c1)c(C)n2C(=O)c1ccc(Cl)cc1`, more than 5 µM.
Consider `COc1ccc2c(c1)c(CC(=O)N[C@@H](Cc1ccc(OCc3ccc(C)cc3)cc1)C(=O)NS(=O)(=O)c1ccc(Cl)c([N+](=O)[O-])c1)c(C)n2C(=O)c1ccc(Cl)cc1`, for which the Ratio Ki was in the range of 2 to 3 in test [1] and 5 to 6 in test [2]. The inhibition constant Ki in test [4] (read-out: Ki) is 0.56 µM.
In the case of `O=C(O)CSc1cc(NS(=O)(=O)c2ccc(Br)cc2)c2ccccc2c1O`, the Ki on Bcl-2-like protein 1 (read-out: Ki) worked out at 7.85 µM; in test [3], 0.18 µM; in test [4] (read-out: Ki), 2.9 µM.
Take `COc1ccc2c(c1)c(CC(=O)NCC(=O)NS(=O)(=O)c1ccc(Br)cc1)c(C)n2C(=O)c1ccc(Cl)cc1`: the Ki entry in test [4] is listed as “Not Active”.
